Source: ChEMBL document CHEMBL2040768, “Synthesis, antimicrobial and cytotoxic activities of sulfone linked bis heterocycles” (Eur J Med Chem, 2012)
In brackets after ≈: the same amount, converted by molar mass. Activity calls are given as the source filed them. No cut-off for these calls is given here.

How the values were obtained:
Staphylococcus aureus [1] = assay: Antibacterial activity against Staphylococcus aureus at 50 ug/ml after 24 hrs by agar well diffusion method; type: functional; conditions: read-out: DIZ
Procedure, shortened: (§1)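 Agar well diffusion. Nutrient plates swabbed with 24 h broth culture of the bacterium; 6 mm wells bored and loaded with DMSO solutions of compound (wells at 50 and 100 per well). Chloramphenicol positive control, DMSO negative control. Plates held 37 °C, 24 h; inhibition zone diameter (mm) measured, mean of duplicates.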

Staphylococcus aureus [2] = assay: Antibacterial activity against Staphylococcus aureus at 100 ug/ml after 24 hrs by agar well diffusion method; type: functional; conditions: read-out: DIZ; procedure, shortened: as §1
Bacillus subtilis [3] = assay: Antibacterial activity against Bacillus subtilis at 50 ug/ml after 24 hrs by agar well diffusion method; type: functional; conditions: read-out: DIZ; procedure, shortened: as §1
Bacillus subtilis [4] = assay: Antibacterial activity against Bacillus subtilis at 100 ug/ml after 24 hrs by agar well diffusion method; type: functional; conditions: read-out: DIZ; procedure, shortened: as §1
Pseudomonas aeruginosa [5] = assay: Antibacterial activity against Pseudomonas aeruginosa at 50 ug/ml after 24 hrs by agar well diffusion method; type: functional; conditions: for zone of inhibition at 50 µg/mL: read-out: DIZ; procedure, shortened: as §1
Pseudomonas aeruginosa [6] = assay: Antibacterial activity against Pseudomonas aeruginosa at 100 ug/ml after 24 hrs by agar well diffusion method; type: functional; conditions: for zone of inhibition at 100 µg/mL: read-out: DIZ; procedure, shortened: as §1
Klebsiella pneumoniae [7] = assay: Antibacterial activity against Klebsiella pneumoniae at 50 ug/ml after 24 hrs by agar well diffusion method; type: functional; conditions: for zone of inhibition at 50 µg/mL: read-out: DIZ; procedure, shortened: as §1
Klebsiella pneumoniae [8] = assay: Antibacterial activity against Klebsiella pneumoniae at 100 ug/ml after 24 hrs by agar well diffusion method; type: functional; conditions: for zone of inhibition at 100 µg/mL: read-out: DIZ; procedure, shortened: as §1
Staphylococcus aureus [9] = assay: Antibacterial activity against Staphylococcus aureus after 24 hrs by broth dilution method; type: functional
Procedure, shortened: (§2)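 Broth dilution MIC. Test samples in DMSO added at increasing concentrations to tubes of nutrient broth cultures, incubated 37 °C for 24 h. Visible turbidity scored against NB control; solvent and no-sample controls included. MIC = lowest concentration preventing visible growth.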

Bacillus subtilis [10] = assay: Antibacterial activity against Bacillus subtilis after 24 hrs by broth dilution method; type: functional; procedure, shortened: as §2
Pseudomonas aeruginosa [11] = assay: Antibacterial activity against Pseudomonas aeruginosa after 24 hrs by broth dilution method; type: functional; procedure, shortened: as §2
Klebsiella pneumoniae [12] = assay: Antibacterial activity against Klebsiella pneumoniae after 24 hrs by broth dilution method; type: functional; procedure, shortened: as §2
Aspergillus niger [13] = assay: Antifungal activity against Aspergillus niger at 50 ug/ml after 48 hrs by agar well diffusion method; type: functional; conditions: for zone of inhibition at 50 µg/mL: read-out: DIZ
Procedure, shortened: (§3)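 Fungal agar well diffusion. Plates swabbed with fungal culture, 6 mm wells filled with DMSO solutions of compound (50 and 100 per well). Ketoconazole positive and DMSO negative controls. Plates incubated 28 °C for 48 h; zone of inhibition diameter (mm) read, average of duplicates.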

Aspergillus niger [14] = assay: Antifungal activity against Aspergillus niger at 100 ug/ml after 48 hrs by agar well diffusion method; type: functional; conditions: for zone of inhibition at 100 µg/mL: read-out: DIZ; procedure, shortened: as §3
Penicillium chrysogenum [15] = assay: Antifungal activity against Penicillium chrysogenum at 50 ug/ml after 48 hrs by agar well diffusion method; type: functional; conditions: for zone of inhibition at 50 µg/mL: read-out: DIZ; procedure, shortened: as §3
Penicillium chrysogenum [16] = assay: Antifungal activity against Penicillium chrysogenum at 100 ug/ml after 48 hrs by agar well diffusion method; type: functional; conditions: for zone of inhibition at 100 µg/mL: read-out: DIZ; procedure, shortened: as §3
Aspergillus niger [17] = assay: Antifungal activity against Aspergillus niger after 48 hrs by broth dilution method; type: functional
Procedure, shortened: (§4)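 Fungal MIC by broth dilution. Compounds dissolved in DMSO, added at rising concentrations to fungal culture tubes, incubated 28 °C for 48 h. Tubes read for visible turbidity alongside a solvent control; lowest concentration with no visible growth taken as MIC.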

Penicillium chrysogenum [18] = assay: Antifungal activity against Penicillium chrysogenum after 48 hrs by broth dilution method; type: functional; procedure, shortened: as §4
A549 = assay: Cytotoxicity against human A549 cells up to 0.2 mM after 72 hrs by MTT assay

| Compound | zone of inhibition at 50 µg/mL (Staphylococcus aureus [1]) [mm] | zone of inhibition at 100 µg/mL (Staphylococcus aureus [2]) [mm] | zone of inhibition at 50 µg/mL (Bacillus subtilis [3]) [mm] | zone of inhibition at 100 µg/mL (Bacillus subtilis [4]) [mm] | zone of inhibition at 50 µg/mL (Pseudomonas aeruginosa [5]) [mm] | zone of inhibition at 100 µg/mL (Pseudomonas aeruginosa [6]) [mm] | zone of inhibition at 50 µg/mL (Klebsiella pneumoniae [7]) [mm] | zone of inhibition at 100 µg/mL (Klebsiella pneumoniae [8]) [mm] | zone of inhibition at 50 µg/mL (Aspergillus niger [13]) [mm] | zone of inhibition at 100 µg/mL (Aspergillus niger [14]) [mm] | zone of inhibition at 50 µg/mL (Penicillium chrysogenum [15]) [mm] | zone of inhibition at 100 µg/mL (Penicillium chrysogenum [16]) [mm] | Activity (A549) | further results |
| --- | --- | --- | --- | --- | --- | --- | --- | --- | --- | --- | --- | --- | --- | --- |
| O=C(N[C@H](CO)[C@H](O)c1ccc([N+](=O)[O-])cc1)C(Cl)Cl [CHLORAMPHENICOL] | 33 | 35 | 34 | 38 | 27 | 30 | 40 | 42 | – | – | – | – | – | MIC (Staphylococcus aureus [9]): 6.25 µg/mL (≈ 19.3 µM); MIC (Bacillus subtilis [10]): 6.25 µg/mL (≈ 19.3 µM); MIC (Pseudomonas aeruginosa [11]): 6.25 µg/mL (≈ 19.3 µM); MIC (Klebsiella pneumoniae [12]): 12.5 µg/mL (≈ 38.7 µM) |
| CC(=O)N1CCN(c2ccc(OCC3COC(Cn4ccnc4)(c4ccc(Cl)cc4Cl)O3)cc2)CC1 (stereo not given) [KETOCONAZOLE] | – | – | – | – | – | – | – | – | 33 | 36 | 36 | 38 | – | MIC (Aspergillus niger [17]): 6.25 µg/mL (≈ 11.8 µM); MIC (Penicillium chrysogenum [18]): 12.5 µg/mL (≈ 23.5 µM) |
| Cc1ccc(NS(=O)(=O)Cc2nnc(CS(=O)(=O)/C=C/S(=O)(=O)c3ccc(C)cc3)n2N)cc1 | 20 | 22 | 23 | 25 | 15 | 17 | 25 | 27 | 19 | 23 | 22 | 25 | inactive | – |
| Cc1ccc(NS(=O)(=O)Cc2nnc(CS(=O)(=O)c3c[nH]nc3S(=O)(=O)c3ccc(C)cc3)n2N)cc1 | 16 | 17 | 18 | 20 | 12 | 14 | 20 | 22 | 16 | 19 | 14 | 18 | inactive | – |
| O=S(=O)(Cc1nnc(CS(=O)(=O)c2c[nH]nc2S(=O)(=O)c2ccccc2)o1)Nc1ccccc1 | 10 | 12 | 13 | 15 | 10 | 12 | 15 | 17 | 10 | 13 | 12 | 15 | inactive | – |
| Cc1ccc(NS(=O)(=O)Cc2nnc(CS(=O)(=O)C3CNN=C3S(=O)(=O)c3ccc(C)cc3)n2N)cc1 (stereo not given) | 13 | 15 | 16 | 18 | 12 | 15 | 18 | 20 | 13 | 16 | 15 | 18 | inactive | – |
| Nn1c(CS(=O)(=O)Nc2ccccc2)nnc1CS(=O)(=O)C1CNN=C1S(=O)(=O)c1ccccc1 (stereo not given) | 13 | 15 | 15 | 17 | 12 | 14 | 17 | 19 | 13 | 15 | 14 | 17 | inactive | – |
| O=S(=O)(Cc1nnc(CS(=O)(=O)c2c[nH]cc2S(=O)(=O)c2ccccc2)s1)Nc1ccccc1 | 15 | 17 | 18 | 20 | 14 | 15 | 20 | 22 | 16 | 18 | 17 | 20 | inactive | – |
| Cc1ccc(NS(=O)(=O)Cc2nnc(CS(=O)(=O)c3c[nH]cc3S(=O)(=O)c3ccc(C)cc3)s2)cc1 | 14 | 16 | 17 | 19 | 13 | 14 | 19 | 21 | 14 | 17 | 16 | 19 | inactive | – |
| O=S(=O)(Cc1nnc(CS(=O)(=O)C2CNN=C2S(=O)(=O)c2ccccc2)s1)Nc1ccccc1 (stereo not given) | 12 | 14 | 14 | 16 | – | – | – | – | – | – | – | – | inactive | diameter of the inhibition zone (DIZ) (Pseudomonas aeruginosa [5]): inactive; diameter of the inhibition zone (DIZ) (Pseudomonas aeruginosa [6]): inactive; diameter of the inhibition zone (DIZ) (Klebsiella pneumoniae [7]): inactive; diameter of the inhibition zone (DIZ) (Klebsiella pneumoniae [8]): inactive; diameter of the inhibition zone (DIZ) (Aspergillus niger [13]): inactive; diameter of the inhibition zone (DIZ) (Aspergillus niger [14]): inactive; diameter of the inhibition zone (DIZ) (Penicillium chrysogenum [15]): inactive; diameter of the inhibition zone (DIZ) (Penicillium chrysogenum [16]): inactive |
| O=S(=O)(Cc1nnc(CS(=O)(=O)C2CNN=C2S(=O)(=O)c2ccc(Cl)cc2)o1)Nc1ccc(Cl)cc1 (stereo not given) | 17 | 18 | 17 | 20 | 17 | 19 | 22 | 24 | 20 | 23 | 22 | 24 | inactive | – |
